According to article PMC7083616 (Science Advances, 2020):

How the values were obtained:
[1] = biological target: T1, ~55-kDa band (TrxR1) in A549 cell lysates (Homo sapiens, UniProt Q16881); test: DG-8 competition assay in A549 cell lysates; assay type: binding; conditions: compound 0.5 to 50 μM 30 min, then DG-8 5 μM 30 min
T1 sequence (Q16881 1-499 isoform Q16881-5): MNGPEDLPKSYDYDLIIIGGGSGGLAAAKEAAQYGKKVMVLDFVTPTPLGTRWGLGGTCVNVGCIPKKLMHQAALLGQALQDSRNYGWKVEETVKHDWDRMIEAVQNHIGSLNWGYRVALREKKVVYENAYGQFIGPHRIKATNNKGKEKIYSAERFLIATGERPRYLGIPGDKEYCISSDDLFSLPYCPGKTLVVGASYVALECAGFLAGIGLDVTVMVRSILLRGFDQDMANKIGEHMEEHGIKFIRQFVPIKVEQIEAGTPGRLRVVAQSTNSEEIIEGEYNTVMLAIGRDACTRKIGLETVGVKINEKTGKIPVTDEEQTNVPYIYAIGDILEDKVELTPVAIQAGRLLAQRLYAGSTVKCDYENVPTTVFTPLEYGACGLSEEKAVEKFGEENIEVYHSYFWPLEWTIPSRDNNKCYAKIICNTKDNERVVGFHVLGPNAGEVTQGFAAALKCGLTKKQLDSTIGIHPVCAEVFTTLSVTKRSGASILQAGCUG
Outline: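 A549 lysate (30 μg) was preincubated with test compound (0.5 to 50 μM) for 30 min, then with the dansyl-tagged probe (5 μM) for 30 min. Samples in LDS buffer with 100 mM DTT were heated at 95°C for 5 min and run on 10% bis-tris gels. The ~55-kDa band was imaged by UV dansyl fluorescence.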

NFκB = test: pTRAF reporter, NFκB transcriptional activity; assay type: cell-based, human; conditions: HEK293 cells, 1 μM, 24 hours
Outline: (§1)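 HEK293 cells were seeded at 20,000 per well on collagen I-coated plates. The next day, they were transfected overnight with 50 ng of the pTRAF-Nrf2/HIF/NFκB vector using Turbofect. Cells were then exposed for 24 h to 1 μM test compound. Positive controls were auranofin (1 μM) for Nrf2 and TNF-α (20 ng/ml) for NFκB. After 30 min Hoechst (40 ng/ml), per-well reporter fluorescence was quantified by high-content imaging.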

TrxR1 [2] = biological target: T2, TrxR1 (Homo sapiens, UniProt Q16881); test: Cellular TrxR1 activity, Trx1-linked insulin end point assay; assay type: cell-based; conditions: FaDu cells, 1 μM, 3 hours
T2 sequence (Q16881 1-499 isoform Q16881-5): T1 sequence (Q16881 1-499 isoform Q16881-5)
Outline: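 FaDu cells were seeded at 400,000 per well and treated 24 h later for 3 h at 37°C. Cells were lysed in modified RIPA buffer and protein measured by BCA. Lysate was incubated with 0.16 mM insulin, 0.33 mM NADPH and 16 μM Trx1 in TE buffer (pH 7.5) at 37°C for 0–90 min. Each time point was stopped with 7.2 M guanidine-HCl/2.5 mM DTNB and read at A412. Activity came from the A412 rise against a pure-enzyme standard curve; n = 3.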

TrxR1 [3] = biological target: T2, TrxR1; test: Recombinant TrxR1 insulin reduction assay; assay type: biochemical; conditions: with NADPH, Trx1 used to reduce insulin
Outline: (§2)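 Test compound was preincubated for 75 min with 10 nM TrxR1 or 10 nM TrxR2, plus BSA (0.1 mg/ml) and 250 μM NADPH. Then 25 μM Trx1 (TrxR1) or Trx2 (TrxR2) and 160 μM insulin were added. NADPH consumption was followed at A340 for 20 min.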

[4] = tested on: STAT-driven luciferase expression; test: STAT-dependent luciferase in HEK293-shScramble and HEK293–shPrx1 + Prx2; assay type: cell-based, human; conditions: IL6 50 ng/ml + sIL6R 100 ng/ml
Nrf2 = test: pTRAF reporter, Nrf2 transcriptional activity; assay type: cell-based, human; conditions: HEK293 cells, 1 μM, 24 hours
Outline: as §1

TrxR2 = TrxR2 (Homo sapiens, UniProt Q9NNW7); test: Recombinant TrxR2 insulin reduction assay; assay type: biochemical; conditions: with NADPH, Trx2 used to reduce insulin
Outline: as §2

TrxR2, sequence (Q9NNW7 37-524, species assumed): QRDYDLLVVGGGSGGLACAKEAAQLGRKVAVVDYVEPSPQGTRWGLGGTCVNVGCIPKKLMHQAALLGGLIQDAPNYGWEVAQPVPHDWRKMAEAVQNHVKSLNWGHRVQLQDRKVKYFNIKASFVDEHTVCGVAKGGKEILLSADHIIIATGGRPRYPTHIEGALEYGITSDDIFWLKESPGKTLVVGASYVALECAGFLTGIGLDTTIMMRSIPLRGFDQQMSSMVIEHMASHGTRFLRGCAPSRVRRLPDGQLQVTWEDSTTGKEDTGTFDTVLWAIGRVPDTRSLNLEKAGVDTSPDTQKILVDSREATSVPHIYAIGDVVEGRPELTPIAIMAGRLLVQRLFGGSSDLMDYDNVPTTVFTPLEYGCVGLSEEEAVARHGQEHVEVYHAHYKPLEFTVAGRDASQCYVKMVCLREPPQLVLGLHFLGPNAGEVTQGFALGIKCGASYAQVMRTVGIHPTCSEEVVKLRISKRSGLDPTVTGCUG

Structure (SMILES) | competition with DG-8 for binding to the ~55-kDa band [1] | NFκB activation (NFκB) | inhibition of cellular TrxR1 activity (TrxR1 [2]) | inhibition of recombinant TrxR1 activity (TrxR1 [3]) | luciferase inhibition in control versus Prx1 + Prx2 knockdown cells [4] | Nrf2 activation (Nrf2) | inhibition of recombinant TrxR2 activity (TrxR2) | effect on cellular TrxR1 activity (TrxR1 [2])
O=[N+]([O-])c1ccc2c(c1)S(=O)(=O)C=C2 [Stattic] | could compete with DG-8 for binding | little effect on NFκB activation | approximately 40% | potently inhibited the activity of TrxR1 | more potently inhibited luciferase expression in the control cells | clearly triggered Nrf2 activation | – | –
CC(=O)OC[C@H]1O[C@@H]([S-])[C@H](OC(C)=O)[C@@H](OC(C)=O)[C@@H]1OC(C)=O.CCP(CC)CC.[Au+] [auranofin] | potently outcompeted the probe | – | – | potently inhibited the activity of TrxR1 | – | – | the only compound that inhibited TrxR2 | –
COc1ccc([N+](=O)[O-])c(S(=O)(=O)c2ccc(Cl)cc2)n1 [TRi-1] | potently outcompeted the probe | – | – | – | more potently inhibited luciferase expression in the control cells | – | – | –
CN(CC(=O)N(Cc1ccc(C2CCCCC2)cc1)c1ccc(C(=O)O)c(O)c1)S(=O)(=O)c1c(F)c(F)c(F)c(F)c1F [BP1-102] | not able to compete with the probe | – | – | did not fully inhibit the enzymatic activity of TrxR1 | – | did not activate Nrf2 | – | did not appreciably alter the TrxR1 activity
